≈ marks a conversion by molar mass, not a printed value. Calls of active or inactive are those of the source. The rule behind the calls is not given here.
How the values were obtained:
Candida albicans [1] = assay: Antifungal activity against multidrug-resistant Candida albicans after 24 hrs by serial dilution method; type: functional
In short: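 Broth serial dilution in 96-well plates per NCCLS recommendations; RPMI 1640 buffered with 0.165 M MOPS as medium. Compounds dissolved in DMSO, serially diluted in growth medium. Strains from ATCC or clinical isolates. Yeasts incubated at 35 °C, read at 24 h for Candida. MIC = lowest concentration giving turbidity at or below 80% inhibition versus growth control.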

Candida tropicalis = assay: Antifungal activity against Candida tropicalis after 24 hrs by serial dilution method; type: functional
In short: (§1)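 NCCLS broth microdilution in RPMI 1640 buffered with 0.165 M MOPS, with strains from ATCC or clinical isolates. Compounds were dissolved in DMSO and serially diluted in medium. Yeasts were incubated at 35 °C and read at 24 h for Candida or 72 h for C. neoformans. MIC was the lowest concentration giving ≥80% turbidity inhibition versus the growth control.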

Candida albicans [2] = assay: Antifungal activity against Candida albicans after 24 hrs by serial dilution method; type: functional; in short: as §1
Cryptococcus neoformans = assay: Antifungal activity against Cryptococcus neoformans after 72 hrs by serial dilution method; type: functional; in short: as §1
Trichophyton rubrum = assay: Antifungal activity against Trichophyton rubrum after 7 days by serial dilution method; type: functional; details: 168 h
In short: (§2)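 Dermatophytes (ATCC or clinical isolates) were tested by NCCLS serial dilution in RPMI 1640 with 0.165 M MOPS, incubated at 28 °C and read at 7 days. Compounds were taken up in DMSO and diluted in medium. MIC was the lowest concentration reducing turbidity by at least 80% relative to the drug-free growth control.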

Aspergillus fumigatus = assay: Antifungal activity against Aspergillus fumigatus after 7 days by serial dilution method; type: functional; details: 168 h
In short: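 Filamentous fungus (ATCC or clinical isolate) was tested by NCCLS microdilution in MOPS-buffered (0.165 M) RPMI 1640. Compounds were dissolved in DMSO and serially diluted in medium, and growth was scored at 7 days. MIC was the lowest concentration producing ≥80% inhibition of turbidity compared with the untreated control.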

Nannizzia gypsea = assay: Antifungal activity against Microsporum gypseum after 7 days by serial dilution method; type: functional; details: 168 h; in short: as §2
Candida parapsilosis = assay: Antifungal activity against Candida parapsilosis after 24 hrs by serial dilution method; type: functional, organism-based; in short: as §1

Row | Compound | MIC80 (Candida albicans [1]) [µg/mL] | MIC80 (Candida tropicalis) [µg/mL] | MIC80 (Candida albicans [2]) [µg/mL] | MIC80 (Cryptococcus neoformans) [µg/mL] | MIC80 (Trichophyton rubrum) [µg/mL] | MIC80 (Aspergillus fumigatus) [µg/mL] | MIC80 (Nannizzia gypsea) [µg/mL] | Activity (Candida parapsilosis)
1 | CC(=O)Nc1ccc(OCCCN2CCN(CC(O)(Cn3cncn3)c3ccc(F)cc3F)CC2)cc1 (racemic) | 2 (≈ 3.89 µM) | 0.25 (≈ 0.486 µM) | 0.25 (≈ 0.486 µM) | 1 (≈ 1.94 µM) | 0.25 (≈ 0.486 µM) | > 64 | 4 (≈ 7.77 µM) | Active
2 | O=[N+]([O-])c1ccc(OCCCN2CCN(CC(O)(Cn3cncn3)c3ccc(F)cc3F)CC2)cc1 (racemic) | 0.125 (≈ 0.249 µM) | 0.0625 (≈ 0.124 µM) | 0.0625 (≈ 0.124 µM) | 0.25 (≈ 0.497 µM) | 0.0625 (≈ 0.124 µM) | 32 (≈ 63.7 µM) | 1 (≈ 1.99 µM) | Active
3 | Cc1ccccc1OCCCN1CCN(CC(O)(Cn2cncn2)c2ccc(F)cc2F)CC1 (racemic) | 0.125 (≈ 0.265 µM) | 0.0625 (≈ 0.133 µM) | 0.0625 (≈ 0.133 µM) | 1 (≈ 2.12 µM) | 0.25 (≈ 0.53 µM) | 32 (≈ 67.9 µM) | 1 (≈ 2.12 µM) | Active
4 | Nc1cccc(OCCCN2CCN(CC(O)(Cn3cncn3)c3ccc(F)cc3F)CC2)c1 (racemic) | 0.25 (≈ 0.529 µM) | 1 (≈ 2.12 µM) | 1 (≈ 2.12 µM) | 16 (≈ 33.9 µM) | 4 (≈ 8.46 µM) | > 64 | 64 (≈ 135 µM) | Active
5 | OC(CN1CCN(CCCOc2ccccc2)CC1)(Cn1cncn1)c1ccc(F)cc1F (racemic) | 64 (≈ 140 µM) | 0.0625 (≈ 0.137 µM) | 0.0156 (≈ 0.0341 µM) | 1 (≈ 2.19 µM) | 0.25 (≈ 0.546 µM) | 32 (≈ 69.9 µM) | 4 (≈ 8.74 µM) | Active
6 | OC(CN1CCN(CCCOc2ccccc2Br)CC1)(Cn1cncn1)c1ccc(F)cc1F (racemic) | 8 (≈ 14.9 µM) | 0.0156 (≈ 0.0291 µM) | 0.0625 (≈ 0.117 µM) | 1 (≈ 1.86 µM) | 0.25 (≈ 0.466 µM) | 16 (≈ 29.8 µM) | 1 (≈ 1.86 µM) | Active
7 | OC(CN1CCN(CCCCOc2ccccc2)CC1)(Cn1cncn1)c1ccc(F)cc1F (racemic) | 32 (≈ 67.9 µM) | 0.25 (≈ 0.53 µM) | 0.25 (≈ 0.53 µM) | 1 (≈ 2.12 µM) | 1 (≈ 2.12 µM) | 8 (≈ 17 µM) | 4 (≈ 8.48 µM) | Active
8 | OC(CN1CCN(CCCOc2ccc(F)cc2)CC1)(Cn1cncn1)c1ccc(F)cc1F (racemic) | 32 (≈ 67.3 µM) | 0.0625 (≈ 0.131 µM) | 0.0156 (≈ 0.0328 µM) | 1 (≈ 2.1 µM) | 0.25 (≈ 0.526 µM) | 32 (≈ 67.3 µM) | 1 (≈ 2.1 µM) | Active
9 | OC(CN1CCN(CCCOc2cccc(Br)c2)CC1)(Cn1cncn1)c1ccc(F)cc1F (racemic) | 16 (≈ 29.8 µM) | 0.0156 (≈ 0.0291 µM) | 0.0156 (≈ 0.0291 µM) | 0.25 (≈ 0.466 µM) | 0.0625 (≈ 0.117 µM) | 4 (≈ 7.46 µM) | 0.25 (≈ 0.466 µM) | Active
10 | CC(C)(C)c1ccc(OCCCN2CCN(CC(O)(Cn3cncn3)c3ccc(F)cc3F)CC2)cc1 (racemic) | 0.125 (≈ 0.243 µM) | 0.0156 (≈ 0.0304 µM) | 0.0156 (≈ 0.0304 µM) | 0.0625 (≈ 0.122 µM) | 0.0156 (≈ 0.0304 µM) | 2 (≈ 3.89 µM) | 0.0625 (≈ 0.122 µM) | Active
11 | Nc1ccccc1OCCCN1CCN(CC(O)(Cn2cncn2)c2ccc(F)cc2F)CC1 (racemic) | 0.5 (≈ 1.06 µM) | 0.25 (≈ 0.529 µM) | 0.25 (≈ 0.529 µM) | 4 (≈ 8.46 µM) | 1 (≈ 2.12 µM) | 64 (≈ 135 µM) | 16 (≈ 33.9 µM) | Active
12 | O=C(Nc1ccc(OCCCN2CCN(CC(O)(Cn3cncn3)c3ccc(F)cc3F)CC2)cc1)c1ccccc1 (racemic) | 0.5 (≈ 0.867 µM) | 1 (≈ 1.73 µM) | 0.25 (≈ 0.434 µM) | 16 (≈ 27.7 µM) | 16 (≈ 27.7 µM) | > 64 | 64 (≈ 111 µM) | Active
13 | C[C@@H](c1ncncc1F)[C@](O)(Cn1cncn1)c1ccc(F)cc1F [VORICONAZOLE] | > 64 | 0.0625 (≈ 0.179 µM) | 0.0625 (≈ 0.179 µM) | 0.0625 (≈ 0.179 µM) | 0.0625 (≈ 0.179 µM) | 0.5 (≈ 1.43 µM) | 0.0625 (≈ 0.179 µM) | Active
14 | OC(Cn1cncn1)(Cn1cncn1)c1ccc(F)cc1F [FLUCONAZOLE] | > 64 | 1 (≈ 3.27 µM) | 1 (≈ 3.27 µM) | 1 (≈ 3.27 µM) | 4 (≈ 13.1 µM) | > 64 | 16 (≈ 52.2 µM) | Active
15 | Cc1cccc(OCCCN2CCN(CC(O)(Cn3cncn3)c3ccc(F)cc3F)CC2)c1 (racemic) | 0.125 (≈ 0.265 µM) | 0.0625 (≈ 0.133 µM) | 0.0156 (≈ 0.0331 µM) | 1 (≈ 2.12 µM) | 0.25 (≈ 0.53 µM) | 16 (≈ 33.9 µM) | 1 (≈ 2.12 µM) | Active
16 | Nc1ccc(OCCCN2CCN(CC(O)(Cn3cncn3)c3ccc(F)cc3F)CC2)cc1 (racemic) | 0.25 (≈ 0.529 µM) | 1 (≈ 2.12 µM) | 0.25 (≈ 0.529 µM) | 4 (≈ 8.46 µM) | 4 (≈ 8.46 µM) | 64 (≈ 135 µM) | 16 (≈ 33.9 µM) | Active
17 | OC(CN1CCN(CCCOc2ccc(Br)cc2)CC1)(Cn1cncn1)c1ccc(F)cc1F (racemic) | 0.25 (≈ 0.466 µM) | 0.0156 (≈ 0.0291 µM) | 0.0156 (≈ 0.0291 µM) | 0.25 (≈ 0.466 µM) | 0.0625 (≈ 0.117 µM) | 1 (≈ 1.86 µM) | 0.25 (≈ 0.466 µM) | Active
18 | OC(CN1CCN(CCCOc2ccccc2Cl)CC1)(Cn1cncn1)c1ccc(F)cc1F (racemic) | 16 (≈ 32.5 µM) | 0.0625 (≈ 0.127 µM) | 0.0625 (≈ 0.127 µM) | 1 (≈ 2.03 µM) | 0.25 (≈ 0.508 µM) | 32 (≈ 65 µM) | 1 (≈ 2.03 µM) | Active
